# Results published in ChEMBL document CHEMBL3120098, “Structure-activity relationship (SAR) optimization of 6-(indol-2-yl)pyridine-3-sulfonamides: identification of potent, selective, and orally bioavailable small molecules targeting hepatitis C (HCV) NS4B” (J Med Chem, 2014).
# How the values were obtained:
# [1] = AUC (0 to infinity) in Sprague-Dawley rat at 10 mg/kg, po; format: ADME, organism-based; parameters: time infinity, dose 10 mg/kg, route oral; settings: plasma
# Rattus norvegicus [2] = species on record: Rattus norvegicus; assay: Drug metabolism in bile duct cannulated rat assessed as 6-(3-cyano-5-fluoro-6-(1-hydroxyethyl)-1-(pyrimidin-2-yl)-1H-indol-2-yl)pyridine-3-sulfonamide level in plasma; format: ADME, organism-based
# Rattus norvegicus [3] = species on record: Rattus norvegicus; assay: Drug metabolism in bile duct cannulated rat assessed as 6-(3-cyano-5-fluoro-6-(1-hydroxyethyl)-1-(pyrimidin-2-yl)-1H-indol-2-yl)-N-((S)-1,1,1-trifluoropropan-2-yl)pyridine-3-sulfonamide level in plasma; format: ADME, organism-based
# Rattus norvegicus [4] = species on record: Rattus norvegicus; assay: Drug metabolism in bile duct cannulated rat assessed as 6-(3-cyano-6-ethyl-5-fluoro-1-(pyrimidin-2-yl)-1H-indol-2-yl)pyridine-3-sulfonamide level in plasma; format: ADME, organism-based
# Rattus norvegicus [5] = assay: Toxicity in rat up to 2000 mg/kg/day; format: organism-based; settings: in vivo
# How it was run: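 Non-GLP 14-day rat safety study with daily dosing up to 2000 mg/kg/day.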
# Hepatitis C virus [6] = assay: Antiviral activity against HCV1a H77S assessed as inhibition of viral replication; format: functional, organism-based, Hepacivirus hominis; settings: genotype 1a H77S
# Rhesus monkey = assay: Drug metabolism in bile duct cannulated monkey assessed as GSH adduct formation; format: ADME, organism-based, Macaca mulatta; settings: in vivo
# Canis familiaris = species on record: Canis familiaris; assay: Drug metabolism in bile duct cannulated dog assessed as GSH adduct formation; format: ADME, organism-based, Canis lupus familiaris; settings: in vivo
# [7] = Ratio of EC50 for HCV1b Con1 to plasma concentration in cynomolgus monkey at 5 mg/kg, po after 8 hrs
# [8] = Ratio of EC50 for HCV1b Con1 to plasma concentration in beagle dog at 5 mg/kg, po after 8 hrs
# [9] = Ratio of EC50 for HCV1b Con1 to plasma concentration in Sprague-Dawley rat at 10 mg/kg, po after 8 hrs
# [10] = Volume of distribution at steady state in cynomolgus monkey at 2.5 mg/kg, iv and 5 mg/kg, po; format: ADME, organism-based, Macaca fascicularis; settings: in vivo, read-out: Vdss
# [11] = Volume of distribution at steady state in beagle dog at 2.5 mg/kg, iv and 5 mg/kg, po; format: ADME, organism-based, Canis lupus familiaris; settings: in vivo, read-out: Vdss
# [12] = Volume of distribution at steady state in Sprague-Dawley rat at 6 mg/kg, iv and 10 mg/kg, po; format: ADME, organism-based; settings: in vivo, read-out: Vdss
# [13] = Cmax in cynomolgus monkey at 5 mg/kg, po; format: ADME, organism-based, Macaca fascicularis; parameters: dose 5 mg/kg, route oral; settings: in vivo
# [14] = Cmax in beagle dog at 5 mg/kg, po; format: ADME, organism-based, Canis lupus familiaris; parameters: dose 5 mg/kg, route oral; settings: in vivo
# [15] = Cmax in Sprague-Dawley rat at 10 mg/kg, po; format: ADME, organism-based; parameters: dose 10 mg/kg, route oral; settings: in vivo
# [16] = AUC (0 to infinity) in cynomolgus monkey at 5 mg/kg, po; format: ADME, organism-based, Macaca fascicularis; parameters: time infinity, dose 5 mg/kg, route oral; settings: plasma
# [17] = AUC (0 to infinity) in beagle dog at 5 mg/kg, po; format: ADME, organism-based, Canis lupus familiaris, Plasma; parameters: dose 5 mg/kg, route oral, time infinity; settings: beagle, plasma
# Hepatocyte [18] = assay: Induction of CYP3A4 mRNA expression in human hepatocytes at 5 uM relative to rifampicin; format: ADME, cell-based
# How it was run: (§1)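 Cryopreserved cultured human hepatocytes incubated 3 days with compound at several concentrations; CYP3A4 enzyme activity and mRNA expression measured, expressed as percent induction relative to rifampicin.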
# Cytochrome P450 3A4 [19] = target: T1, Cytochrome P450 3A4 (Homo sapiens, UniProt P08684); assay: Induction of CYP3A4 activity in human hepatocytes at 5 uM relative to rifampicin; format: ADME, cell-based, Hepatocyte; how it was run: as §1
# Hepatocyte [20] = assay: Induction of CYP3A4 mRNA expression in human hepatocytes at 3 uM relative to rifampicin; format: ADME, cell-based; how it was run: as §1
# Cytochrome P450 3A4 [21] = target: T1, Cytochrome P450 3A4; assay: Induction of CYP3A4 activity in human hepatocytes at 3 uM relative to rifampicin; format: ADME, cell-based, Hepatocyte; how it was run: as §1
# Cytochrome P450 2C9 = Cytochrome P450 2C9 (Homo sapiens, UniProt P11712); assay: Inhibition of CYP2C9 in human liver microsomes; format: ADME
# Cytochrome P450 2D6 = Cytochrome P450 2D6 (Homo sapiens, UniProt P10635); assay: Inhibition of CYP2D6 in human liver microsomes; format: ADME
# Cytochrome P450 3A4 [22] = target: T1, Cytochrome P450 3A4; assay: Inhibition of CYP3A4 in human liver microsomes; format: ADME
# [23] = Terminal half life in cynomolgus monkey at 2.5 mg/kg, iv; format: ADME, organism-based, Macaca fascicularis; parameters: dose 2.5 mg/kg, route intravenous; settings: in vivo, read-out: beta t1/2 (converted)
# [24] = Terminal half life in beagle dog at 2.5 mg/kg, iv; format: ADME, organism-based, Canis lupus familiaris; parameters: dose 2.5 mg/kg, route intravenous; settings: in vivo, read-out: beta t1/2 (converted)
# [25] = Terminal half life in Sprague-Dawley rat at 6 mg/kg, iv; format: ADME, organism-based; parameters: dose 6 mg/kg, route intravenous; settings: in vivo, read-out: beta t1/2 (converted)
# [26] = Clearance in cynomolgus monkey at 2.5 mg/kg, iv; format: ADME, organism-based, Macaca fascicularis; parameters: dose 2.5 mg/kg, route intravenous; settings: in vivo
# [27] = Clearance in beagle dog at 2.5 mg/kg, iv; format: ADME, organism-based, Canis lupus familiaris; parameters: dose 2.5 mg/kg, route intravenous; settings: in vivo
# [28] = Clearance in Sprague-Dawley rat at 6 mg/kg, iv; format: ADME, organism-based; parameters: dose 6 mg/kg, route intravenous; settings: in vivo
# [29] = Oral bioavailability in cynomolgus monkey at 5 mg/kg; format: ADME, organism-based, Macaca fascicularis; settings: in vivo
# [30] = Oral bioavailability in beagle dog at 5 mg/kg; format: ADME, organism-based, Canis lupus familiaris; settings: beagle, in vivo
# [31] = Oral bioavailability in Sprague-Dawley rat at 10 mg/kg; format: ADME, organism-based; settings: in vivo
# [32] = Ratio of drug level in liver to plasma in Sprague-Dawley rat at 10 mg/kg, po after 6 hrs; format: ADME, organism-based; parameters: dose 10 mg/kg, route oral
# How it was run: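 Male Sprague-Dawley rats, 10 mg/kg PO suspension in 0.4% hydroxypropyl methylcellulose; liver and plasma drug levels measured at 6 h, expressed as liver/plasma ratio.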
# [33] = Ratio of EC50 for HCV1b Con1 to plasma concentration in Sprague-Dawley rat at 10 mg/kg, po after 6 hrs
# [34] = AUC (0 to 6 hrs) in Sprague-Dawley rat at 10 mg/kg, po; format: ADME, organism-based; parameters: time < 6 hr, dose 10 mg/kg, route oral; settings: plasma
# [35] = Toxicity in human HuH7 cells assessed as effect on GAPDH mRNA level; format: cell-based, Huh-7
# How it was run: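 Run in parallel with replicon assay in Con1 replicon Huh-7 cells (0.5% DMSO, 37 °C); endogenous GAPDH mRNA quantified by TaqMan RT-PCR; highest concentration tested 10000 nM.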
# Hepatitis C virus [36] = assay: Antiviral activity against HCV1b Con1 infected in human HuH7 cells assessed as inhibition of viral RNA replication by RT-PCR analysis; format: functional, organism-based, Hepacivirus hominis; settings: isolate Con1, Huh-7
# [37] = tested on: Pregnane X receptor (Homo sapiens); assay: Activation of PXR (unknown origin) at 10 uM by reporter gene assay
# Chain of Cytochrome P450 2C9 (P11712 whole entry): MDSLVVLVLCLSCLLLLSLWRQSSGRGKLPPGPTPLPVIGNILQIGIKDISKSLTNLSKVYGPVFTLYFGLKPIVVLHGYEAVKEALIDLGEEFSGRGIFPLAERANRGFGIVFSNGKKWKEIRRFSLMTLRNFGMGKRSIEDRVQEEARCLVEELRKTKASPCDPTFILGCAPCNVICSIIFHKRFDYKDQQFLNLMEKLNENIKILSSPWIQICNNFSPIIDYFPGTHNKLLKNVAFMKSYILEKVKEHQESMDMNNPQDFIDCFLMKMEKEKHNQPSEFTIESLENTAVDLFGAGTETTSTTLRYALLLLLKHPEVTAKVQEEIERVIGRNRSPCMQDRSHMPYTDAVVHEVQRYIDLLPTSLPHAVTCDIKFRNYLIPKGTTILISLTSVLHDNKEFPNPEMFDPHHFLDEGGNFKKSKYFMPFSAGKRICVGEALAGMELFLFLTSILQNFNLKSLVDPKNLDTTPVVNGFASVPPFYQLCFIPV
# T1 sequence (P08684 whole entry): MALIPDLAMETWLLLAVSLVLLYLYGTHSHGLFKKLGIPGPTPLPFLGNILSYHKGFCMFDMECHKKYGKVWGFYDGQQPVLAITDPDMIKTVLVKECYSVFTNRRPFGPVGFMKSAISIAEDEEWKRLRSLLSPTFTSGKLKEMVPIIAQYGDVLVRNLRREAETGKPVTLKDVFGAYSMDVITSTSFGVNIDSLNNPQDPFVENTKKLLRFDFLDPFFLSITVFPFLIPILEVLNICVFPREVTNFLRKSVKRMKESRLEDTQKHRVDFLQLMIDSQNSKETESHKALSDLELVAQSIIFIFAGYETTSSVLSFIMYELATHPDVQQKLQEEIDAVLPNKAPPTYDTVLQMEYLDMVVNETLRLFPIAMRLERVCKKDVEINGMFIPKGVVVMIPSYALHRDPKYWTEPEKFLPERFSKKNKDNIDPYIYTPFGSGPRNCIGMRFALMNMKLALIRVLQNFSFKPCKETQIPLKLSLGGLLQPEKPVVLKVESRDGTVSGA
# Chain of Cytochrome P450 2D6 (P10635 whole entry): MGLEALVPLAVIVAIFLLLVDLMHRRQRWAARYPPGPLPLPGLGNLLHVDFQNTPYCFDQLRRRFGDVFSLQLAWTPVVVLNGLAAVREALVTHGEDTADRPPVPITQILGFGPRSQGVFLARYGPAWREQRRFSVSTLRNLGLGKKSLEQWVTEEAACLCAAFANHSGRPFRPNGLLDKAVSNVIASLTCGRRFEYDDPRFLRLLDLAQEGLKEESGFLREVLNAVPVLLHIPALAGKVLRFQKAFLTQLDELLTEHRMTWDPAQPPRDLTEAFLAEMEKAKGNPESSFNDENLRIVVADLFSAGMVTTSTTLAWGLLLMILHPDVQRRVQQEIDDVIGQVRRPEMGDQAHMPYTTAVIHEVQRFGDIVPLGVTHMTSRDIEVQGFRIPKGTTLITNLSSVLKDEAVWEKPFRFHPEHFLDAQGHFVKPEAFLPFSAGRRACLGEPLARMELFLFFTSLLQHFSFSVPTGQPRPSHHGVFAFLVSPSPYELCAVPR
smiles,measurement,setting,value
CCc1cc2c(cc1F)c(C#N)c(-c1ccc(S(=O)(=O)N[C@@H](C)C(F)(F)F)cn1)n2-c1ncccn1,AUC(0-inf),[1],20 µM·h
same,Drug metabolism,Rattus norvegicus [2],Active
same,Drug metabolism,Rattus norvegicus [3],Active
same,Drug metabolism,Rattus norvegicus [4],Active
same,Activity,Rattus norvegicus [5],Non-toxic
same,EC50,Hepatitis C virus [6],0.007 µM
same,Drug metabolism,Rhesus monkey,Not Active
same,Drug metabolism,Canis familiaris,Not Active
same,Ratio,[7],50
same,Ratio,[8],460
same,Ratio,[9],325
same,Vd,[10],3.8 L/kg
same,Vd,[11],2.1 L/kg
same,Vd,[12],3.9 L/kg
same,Cmax,[13],540 nM
same,Cmax,[14],4000 nM
same,Cmax,[15],2400 nM
same,AUC(0-inf),[16],3.1 µM·h
same,AUC(0-inf),[17],29 µM·h
same,Activity,Hepatocyte [18],15.4%
same,Activity,Cytochrome P450 3A4 [19],9%
same,Activity,Hepatocyte [20],9.8%
same,Activity,Cytochrome P450 3A4 [21],6%
same,IC50,Cytochrome P450 2C9,> 10 µM
same,IC50,Cytochrome P450 2D6,> 10 µM
same,IC50,Cytochrome P450 3A4 [22],> 10 µM
same,half-life,[23],8 h
same,half-life,[24],8.9 h
same,half-life,[25],7.5 h
same,clearance,[26],11 mL/min/kg
same,clearance,[27],4.6 mL/min/kg
same,clearance,[28],10.1 mL/min/kg
same,bioavailability,[29],18%
same,bioavailability,[30],78%
same,bioavailability,[31],62%
same,Kp at 6 h,[32],25
same,Ratio,[33],342
same,AUC(0-t) at 6 h,[34],8.16 µM·h
same,IC50,[35],> 10 µM
same,EC50,Hepatitis C virus [36],0.002 µM
same,Activity,[37],37%
Cc1cc2c(cc1F)c(C#N)c(-c1ccc(S(=O)(=O)N[C@@H](C)C(F)(F)F)cn1)n2-c1ncc(F)cn1,IC50,Cytochrome P450 2C9,> 10 µM
same,IC50,Cytochrome P450 2D6,> 10 µM
same,IC50,Cytochrome P450 3A4 [22],> 10 µM
same,Ratio,[33],187
same,AUC(0-t) at 6 h,[34],4.08 µM·h
same,IC50,[35],> 10 µM
same,EC50,Hepatitis C virus [36],0.004 µM
same,Activity,[37],96%
Cc1cc2c(cc1F)c(C#N)c(-c1ccc(S(=O)(=O)N[C@@H](C)C(F)(F)F)cn1)n2-c1ncccc1F,IC50,Cytochrome P450 2C9,> 10 µM
same,IC50,Cytochrome P450 2D6,> 10 µM
same,IC50,Cytochrome P450 3A4 [22],> 10 µM
same,Ratio,[33],194
same,AUC(0-t) at 6 h,[34],8.54 µM·h
same,IC50,[35],> 10 µM
same,EC50,Hepatitis C virus [36],0.003 µM
same,Activity,[37],59%
